Compound activity deposited in PubChem by several laboratories.
STAT1 inh: STAT1 signaling inhibitors, primary screen, cell-based, HTS, luciferase reporter. NIH 3T3 STAT1-luciferase reporter, IFN-gamma, luminescence. inhibition, % at 5.5 µM. actives 0.35% (n = 200,000). AID 920, 2007;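 active means inhibition above a set limit, the mean inhibition across all tested compounds plus 3 SD, cut at about 34% in these data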;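 further: 0% = IFN-gamma with DMSO and 100% = IFN-gamma with 300 µM nifuroxazide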
Cl transport mod: KCC2 cotransporter modulators, thallium flux, primary screen, cell-based, HEK293 KCC2, FluoZin-2 fluorescence, MLSMR; B-score of Tl+ flux slope (higher = more flux/activation; lower = inhibition) at 10 µM; actives 2.2% (n = 190,000); KCC2 cells, thallium flux FluoZin-2 fluorescence;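 active means thallium flux slope and its plate-corrected score both differing from the plate sample mean at a set confidence after two filtering rounds, in either direction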;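 further: slope of fluorescence scaled to starting intensity during 10 to 20 s after thallium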
HSV augment: enhancers of HSV replication in host cells, fold increase, host cell viability; maximum fold increase; AID 1956, 2009; HSV replication augmentation in cells; actives 0.005% (n = 220,000); in the data active means maximum fold increase above about 1.5; tested in PC3 cells
STAT3 blocker: IL-6 driven STAT3 reporter inhibitors, primary screen, U3A cells, luciferase, luminescence, MLSCN library. IL-6 STAT3-luciferase reporter; host cell line lacks STAT1. inhibition, % at 5.5 µM. actives 0.89% (n = 190,000). AID 862, 2007;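 active means inhibition above the mean inhibition across all screened compounds plus 3 SD, cut at about 44% in these data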;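 further: 0% = DMSO only wells and 100% = 100 µM nifuroxazide control wells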
STAT3 activator: IL-6 driven STAT3 reporter potentiators, primary screen, U3A cells, luciferase, luminescence, MLSCN library; IL-6 STAT3-luciferase reporter; 100% = signal with IL-6 EC80 alone; activation (% of control), % at 5.6 µM; actives 0.91% (n = 190,000);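 active means activation above the screen-wide mean of compound activation plus 3 SD, cut at about 130% in these data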;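 further: 0% = background luminescence of wells with medium and substrate only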
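Material: STAT3-luciferase reporter U3A cells; Probe or stimulus: IL-6 (33 ng/mL); Incubation: compound pre-incubation 1 h before IL-6, then 6 h stimulation at 37 °C; Technique: luminescence from STAT3-driven luciferase reporter; Evaluation: % activation versus median of IL-6-stimulated wells; Controls: IL-6-only high control.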
STAT1 act: STAT1 signaling activators, primary screen, cell-based, HTS, luciferase reporter; NIH 3T3 STAT1-luciferase reporter, IFN-gamma, luminescence; 100% = IFN-gamma alone, no compound; activation (% of control), % at 5.5 µM; actives 2.6% (n = 200,000);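 active means activation above the screen-wide mean activation plus 3 SD, cut at about 130% in these data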;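 further: raw ratio to IFN-gamma control signal so 100% means no change and 0% no light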
Numbers without * were called inactive; i = inactive; . = no result shown. In the library only some 5.5% were active in any assay of this set; here they are far more common.

SMILES	STAT1 inh	Cl transport mod	HSV augment	STAT3 blocker	STAT3 activator	STAT1 act
COc1ccccc1N1CCN(S(=O)(=O)c2c(C)[nH]c(=O)[nH]c2=O)CC1	-4	2	i	10	102	103
CCCCNC(=S)N/N=C1\C(=O)c2cccc3cccc1c23	3	5*	i	24	85	97
CC(CCc1ccccc1)NC(=O)C(=O)Nc1ccccc1 (stereo unspecified)	-44	0.17	i	-5	108	140*
CCc1cc(C(=O)Nc2ccc(C)cc2Br)cs1	-45	-0.79	i	-48	144*	137*
CS(=O)(=O)N1N=C(c2ccc(Br)cc2)CC1c1cccs1 (stereo unspecified)	-19	.	i	-12	110	114
CCc1nnc(NC(=O)CSc2nnc(CNc3ccc(C)cc3)n2C)s1	1	-1	i	-1	105	98
Cc1ccc(C)c(/C(O)=C2\C(=O)C(=O)N(Cc3cccnc3)C2c2cccnc2)c1 (stereo unspecified)	-1	1.4	i	3	101	101
O=C(Oc1ccc(Cl)c2ccccc12)N1CCCCC1	-3	-0.0062	i	0	102	103
Cc1cc(N=NC(=O)c2ccccc2O)c2ccccc2c1O	-16	-3.5*	.	8	100	116
COc1ccc(-c2c(C)nn3c(N)c(C#N)cnc23)cc1OC	-42	-0.54	i	-13	118	137*
Cc1ccc(-c2cnn(-c3cccc(C(F)(F)F)c3)c2N)cc1	-42	.	i	8	100	138*
Cc1ccc(-c2cc(C(=O)N3CCCc4ccccc43)no2)cc1	-42	-1.6	i	10	97	137*
CCC(CC)c1nnc(NC(=O)c2cc(-c3ccccc3)nc3ccccc23)s1	-1	0.64	i	3	99	101
CCN(CC)CCn1c(=S)[nH]c2ccccc2c1=O	-1	0.89	i	5	101	101
COc1ccc(C(=O)O/N=C(\N)c2ccccc2)c(OC)c1	34*	-0.3	i	76*	38	68
CCn1cc(C(=O)O)c(=O)c2cc(F)c(N3CCN(C(=S)NC(=O)c4ccc(F)c(F)c4)CC3)cc21	-14	0.1	i	7	97	110
Cc1ccccc1N=C1NC(=O)/C(=C/c2cccn2-c2cccc(C(=O)O)c2)S1	-5	-1.8	i	6	104	103
COc1ccc(-c2nnc(SCC(=O)Nc3cc(C)on3)o2)cc1	3	-0.24	i	17	92	97
CC(=O)c1sc(NC(=O)CCCOc2ccc(Cl)cc2)nc1C	7	-0.18	i	14	94	92
c1ccc2c(c1)CCN(c1nc(CN3CCOCC3)nc3sc4c(c13)CCCC4)C2	12	-0.41	i	6	95	89
O=C(Cc1ccccc1)NCc1n[nH]c(=S)n1-c1ccc(Br)cc1	1	-0.0091	i	-6	107	98
CCCC(=O)N1CCN(c2ccc(NC(=O)c3ccc([N+](=O)[O-])o3)cc2)CC1	-56	.	i	9	96	148*
C=CCNC(=O)NC(=O)COC(=O)CC(NC(N)=O)c1ccc(Cl)cc1 (stereo unspecified)	-5	0.087	i	-5	102	107
O=C(O)c1ccc(/C=N/Nc2nc3ccccc3[nH]2)cc1	.	-0.14	i	.	.	.
O=C(N/N=C/c1ccc2cccc(OCc3ccccc3)c2n1)c1ccc(Br)cc1	-3	11*	i	1	103	103
SMILES	STAT1 inh	Cl transport mod	HSV augment	STAT3 blocker	STAT3 activator	STAT1 act
O=S(=O)(c1cccc2cccnc12)N1CCN(Cc2ccc3c(c2)OCO3)CC1	3	.	i	-3	106	97
O=C(COC(=O)c1ccc(Cl)nc1)c1ccc2c(c1)OCCO2	-3	-1.6	i	23	83	100
CC(=O)Nc1ccc(-c2csc(Nc3cc(C)ccn3)n2)cc1	-44	-1	i	24	88	140*
O=C(O)c1ccc(-c2nc(-c3ccc(Cl)cc3Cl)cs2)cc1	-42	-0.66	i	-20	132	137*
O=C(COc1ccc(CO)cc1Cl)Nc1ccc(F)cc1	-39	.	i	32	78	136*
COc1cc(/C(C)=N/NC(=O)C(O)(c2ccccc2)c2ccccc2)ccc1O	-6	-0.88	i	20	89	103
O=C(NC1CC2CCC1C2)c1ccc(CN2CCOCC2)cc1 (stereo unspecified)	-14	-0.59	i	-6	108	113
CC(C)CC(=O)NC(=S)Nc1sc2c(c1C(N)=O)CCC2	-51	0.12	i	-1	105	144*
Cc1cc([N+](=O)[O-])nn1CCCC(=O)NCc1ccc(F)cc1	-4	-0.34	i	10	96	103
COc1ccc(C)cc1S(=O)(=O)N(CC(N)=O)Cc1ccccc1	-3	-0.73	i	7	97	100
CC1=C(C)CC(C(=O)NCC(=O)c2ccccc2)C(C(=O)O)C1 (stereo unspecified)	-36	0.77	i	-20	117	133*
Cc1cccc(-n2ncc3c(N(CCO)CCO)ncnc32)c1	-31	2.2	i	-11	109	130*
Clc1ccc(-n2nnc(-c3cccnc3Cl)n2)cn1	-34	0.01	i	.	.	134*
O=C(Nc1cc2c(oc1=O)CCCC2=O)c1ccc(Cl)cc1	-40	0.51	i	16	92	136*
COc1ccc(/C=C/c2nc3ccccc3n2C)cc1	94*	-3	i	102*	10	14
CCOC(=O)C1(CCc2ccccc2)CCN(C(=O)CCn2cncn2)CC1	-46	.	i	-5	109	139*
Brc1ccccc1-n1nnc(-c2nccs2)n1	-34	-1.1	i	.	.	133*
O=C(Nc1ccc(-c2nc3ccccc3[nH]2)cc1)c1ccco1	-45	-1.4	i	6	101	141*
Cc1cc2nc(-c3ccc(SCC(=O)Nc4ccc(S(=O)(=O)NC5CC5)cc4)nc3)[nH]c2cc1C	-52	-0.54	i	12	92	147*
O=C(Nc1nc(-c2ccc(Cl)s2)cs1)c1ccco1	-32	0.24	i	11	93	130*
CCOC(=O)c1cnc2c(N=Nc3ccccc3)c(N)nn2c1N	-42	0.13	i	25	84	138*
CN(C)CCCNC(=O)c1cc2sc3ccccc3c2s1	-7	0.95	i	4	102	106
COc1ccc(C(=O)NC(=S)NCCO)cc1Br	-5	4.7*	i	11	96	105
O=C(Nc1nccs1)c1cc2c(s1)CCCCC2	70*	-2.8	i	95*	21	35
c1ccc(Cc2nn3c(C4COc5ccccc5O4)nnc3s2)cc1 (stereo unspecified)	-5	-1.6	i	-41	135*	104
CC(C)(C)C(=O)NC(=S)Nc1sc2c(c1C(N)=O)CCC2	-54	0.93	i	-3	107	146*
